Test results: ChEMBL document CHEMBL4428039, “Anticancer properties of new synthetic hybrid molecules combining naphtho[2,3-b]furan-4,9-dione or benzo[f]indole-4,9-dione motif with phosphonate subunit” (Eur J Med Chem, 2016)
Activity calls are given as the source filed them. The calls are words filed in the database; no cut-off is given here.

How the values were obtained:
MCF7 [1] = assay: Cytotoxicity against human MCF7 cells assessed as inhibition of metabolic activity after 48 hrs by MTT assay; type: functional, cell-based; conditions: MCF7, 48 h
Outline: (§1)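 Exponentially growing cells seeded in 96-well plates and grown 24 h. Compounds in DMSO, diluted in medium (final DMSO <0.1%), added at 10^-7 to 10^-3 M for 48 h. MTT (5 mg/mL in PBS) then added for 2 h. Formazan dissolved in DMSO and read at 560 nm against untreated cells. IC50 taken from concentration–response curves; mean ± SD of ≥3 experiments.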

HL-60 [2] = assay: Cytotoxicity against human HL60 cells assessed as inhibition of metabolic activity after 48 hrs by MTT assay; type: functional, cell-based; conditions: HL-60, 48 h; outline: as §1
NALM-6 = assay: Cytotoxicity against human NALM6 cells assessed as inhibition of metabolic activity after 48 hrs by MTT assay; type: functional, cell-based; conditions: NALM-6, 48 h; outline: as §1
[3] = Selectivity index, ratio of IC50 for human MCF10A cells to IC50 for human MCF7 cells; type: toxicity; conditions: MCF10A cells versus MCF7 cells, read-out: Ratio IC50
MCF7 [4] = assay: Inhibition of cell proliferation in human MCF7 cells assessed as reduction in BrdU incorporation at 3.4 +/- 0.15 uM after 24 hrs by DAPI staining based flow cytometry relative to control; type: functional
HL-60 [5] = assay: Induction of apoptosis in human HL60 cells assessed as increase in cleaved PARP positive cells at 7.27 +/- 0.08 uM after 24 hrs by DAPI staining based flow cytometry (reference value: 1.2 +/- 0.2%); type: functional
HL-60 [6] = assay: Cell cycle arrest in human HL60 cells assessed as accumulation at G2/M phase at 7.27 +/- 0.08 uM after 24 hrs by DAPI staining based flow cytometry (reference value: 31.2%); type: functional
MCF7 [7] = assay: Induction of apoptosis in human MCF7 cells assessed as early apoptotic cells at 3.4 +/- 0.15 uM after 24 hrs by Annexin V-APC/propidium iodide staining based flow cytometry (reference value: 5.9%); type: functional
HL-60 [8] = assay: Induction of apoptosis in human HL60 cells assessed as early apoptotic cells at 7.27 +/- 0.08 uM after 24 hrs by Annexin V-APC/propidium iodide staining based flow cytometry (reference value: 3.4%); type: functional
HUVEC = assay: Cytotoxicity against HUVEC assessed as inhibition of metabolic activity after 48 hrs by MTT assay; type: ADME, cell-based; conditions: Homo sapiens; outline: as §1
MCF7 [9] = assay: Induction of apoptosis in human MCF7 cells assessed as viable cells at 3.4 +/- 0.15 uM after 24 hrs by Annexin V-APC/propidium iodide staining based flow cytometry (reference value: 86.1%); type: functional
MCF7 [10] = assay: Induction of apoptosis in human MCF7 cells assessed as necrotic cells at 3.4 +/- 0.15 uM after 24 hrs by Annexin V-APC/propidium iodide staining based flow cytometry (reference value: 1.9%); type: functional
MCF7 [11] = assay: Cell cycle arrest in human MCF7 cells assessed as accumulation at S phase at 3.4 +/- 0.15 uM after 24 hrs by DAPI staining based flow cytometry (reference value: 22%); type: functional
MCF7 [12] = assay: Cell cycle arrest in human MCF7 cells assessed as accumulation at G2/M phase at 3.4 +/- 0.15 uM after 24 hrs by DAPI staining based flow cytometry (reference value: 23%); type: functional
HL-60 [13] = assay: Inhibition of cell proliferation in human HL60 cells assessed as reduction in BrdU incorporation at 7.27 +/- 0.08 uM after 24 hrs by DAPI staining based flow cytometry relative to control; type: functional
MCF-10A = assay: Cytotoxicity against human MCF10A cells assessed as inhibition of metabolic activity after 48 hrs by MTT assay; type: ADME, cell-based; outline: as §1
HL-60 [14] = assay: Induction of DNA damage in human HL60 cells assessed as increase in H2AX phosphorylation at S139 residue at 7.27 +/- 0.08 uM after 24 hrs by DAPI staining based flow cytometry relative to control; type: functional
HL-60 [15] = assay: Induction of apoptosis in human HL60 cells assessed as necrotic cells at 7.27 +/- 0.08 uM after 24 hrs by Annexin V-APC/propidium iodide staining based flow cytometry (reference value: 0.1%); type: functional
MCF7 [16] = assay: Induction of ROS generation in human MCF7 cells at 3.4 +/- 0.15 uM after 24 hrs by Cellrox Green staining based flow cytometry relative to control; type: functional
MCF7 [17] = assay: Induction of apoptosis in human MCF7 cells assessed as increase in cleaved PARP positive cells at 3.4 +/- 0.15 uM after 24 hrs by DAPI staining based flow cytometry relative to control; type: functional, cell-based
HL-60 [18] = assay: Induction of apoptosis in human HL60 cells assessed as late apoptotic cells at 7.27 +/- 0.08 uM after 24 hrs by Annexin V-APC/propidium iodide staining based flow cytometry (reference value: 2.7%); type: functional
HL-60 [19] = assay: Induction of ROS generation in human HL60 cells at 7.27 +/- 0.08 uM after 24 hrs by Cellrox Green staining based flow cytometry relative to control; type: functional
MCF7 [20] = assay: Induction of DNA damage in human MCF7 cells assessed as increase in H2AX phosphorylation at S139 residue at 3.4 +/- 0.15 uM after 24 hrs by DAPI staining based flow cytometry relative to control; type: functional
HL-60 [21] = assay: Cytotoxicity against human HL60 cells assessed as inhibition of metabolic activity after 24 hrs by MTT assay; type: functional, cell-based; conditions: HL-60, 24 h
Outline: (§2)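 MTT assay on HL-60 or MCF-7 cells seeded and grown 24 h, then treated 24 h over 10^-7 to 10^-3 M (final DMSO <0.1%). MTT (5 mg/mL in PBS) added for 2 h. Formazan dissolved in DMSO and read at 560 nm against untreated cells. IC50 derived from concentration–response curves of ≥3 experiments.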

HL-60 [22] = assay: Induction of transmembrane potential depolarization in human HL60 cells at 7.27 +/- 0.08 uM after 24 hrs by JC-10 staining based flow cytometry (reference value: 15.9%); type: functional
HL-60 [23] = assay: Cell cycle arrest in human HL60 cells assessed as accumulation at S phase at 7.27 +/- 0.08 uM after 24 hrs by DAPI staining based flow cytometry (reference value: 26.1%); type: functional
HL-60 [24] = assay: Cell cycle arrest in human HL60 cells assessed as accumulation at G0/G1 phase at 7.27 +/- 0.08 uM after 24 hrs by DAPI staining based flow cytometry (reference value: 39.5%); type: functional
HL-60 [25] = assay: Cell cycle arrest in human HL60 cells assessed as accumulation at subG0/G1 phase at 7.27 +/- 0.08 uM after 24 hrs by DAPI staining based flow cytometry (reference value: 3.1%); type: functional
MCF7 [26] = assay: Induction of transmembrane potential depolarization in human MCF7 cells at 3.4 +/- 0.15 uM after 24 hrs by JC-10 staining based flow cytometry (reference value: 18.2%); type: functional
MCF7 [27] = assay: Cell cycle arrest in human MCF7 cells assessed as accumulation at G0/G1 phase at 3.4 +/- 0.15 uM after 24 hrs by DAPI staining based flow cytometry (reference value: 55%); type: functional
MCF7 [28] = assay: Induction of apoptosis in human MCF7 cells assessed as late apoptotic cells at 3.4 +/- 0.15 uM after 24 hrs by Annexin V-APC/propidium iodide staining based flow cytometry (reference value: 6.1%); type: functional
MCF7 [29] = assay: Cytotoxicity against human MCF7 cells assessed as inhibition of metabolic activity after 24 hrs by MTT assay; type: functional, cell-based; conditions: MCF7, 24 h; outline: as §2
HL-60 [30] = assay: Induction of ROS generation in human HL60 cells at 200 uM after 1 hr by Cellrox Green staining based flow cytometry; type: functional, cell-based
Outline: (§3)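 Positive-control ROS measurement in HL-60 and MCF-7 cells: menadione 200 µM for 1 h. Cells then stained with 5 µM CellROX Green for 30 min at 37 °C and analysed by flow cytometry. 3–4 independent experiments in triplicate, mean ± SEM.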

MCF7 [31] = assay: Induction of ROS generation in human MCF7 cells at 200 uM after 1 hr by Cellrox Green staining based flow cytometry; type: functional, cell-based; outline: as §3

SMILES: CCCn1c(O)c(P(=O)(OCC)OCC)c2c1C(=O)c1ccccc1C2=O
- IC50 (MCF7 [1]): 43.9 µM
- IC50 (HL-60 [2]): 56.2 µM
- IC50 (NALM-6): 60 µM

SMILES: CCOP(=O)(OCC)c1c2c(n(C)c1O)C(=O)c1ccccc1C2=O
- IC50 (MCF7 [1]): 50 µM
- IC50 (HL-60 [2]): 59.7 µM
- IC50 (NALM-6): 61.7 µM

SMILES: CCOP(=O)(O)c1c(-c2ccccc2Cl)oc2c1C(=O)c1ccccc1C2=O
- IC50 (MCF7 [1]): 150 µM
- IC50 (HL-60 [2]): 487 µM
- IC50 (NALM-6): 479 µM

SMILES: CCOP(=O)(OCC)c1c(-c2ccccc2Cl)oc2c1C(=O)c1ccccc1C2=O
- selectivity ratio [3]: 4
- inhibition (INH) (MCF7 [4]): 34%
- Activity (HL-60 [5]): <=82.8%
- Activity (HL-60 [6]): 26.1%
- Activity (MCF7 [7]): 3%
- Activity (HL-60 [8]): 4.8%
- IC50 (HUVEC): 3.73 µM
- Activity (MCF7 [9]): 72.4%
- Activity (MCF7 [10]): 5.6%
- Activity (MCF7 [11]): 22.4%
- Activity (MCF7 [12]): 16.4%
- inhibition (INH) (HL-60 [13]): 91%
- IC50 (MCF-10A): 10 µM
- IC50 (MCF7 [1]): 2.34 µM
- Activity (HL-60 [14]): 40.7%
- Activity (HL-60 [15]): 2.7%
- IC50 (HL-60 [2]): 6.35 µM
- fold change (FC) (MCF7 [16]): 10
- Activity (MCF7 [17]): inactive
- Activity (HL-60 [18]): 27.8%
- fold change (FC) (HL-60 [19]): 10
- IC50 (NALM-6): 5.07 µM
- Activity (MCF7 [20]): 11.03%
- IC50 (HL-60 [21]): 7.27 µM
- Activity (HL-60 [22]): 44%
- Activity (HL-60 [23]): 36.1%
- Activity (HL-60 [24]): 33.5%
- Activity (HL-60 [25]): 8.2%
- Activity (MCF7 [26]): 50 - 50.1%
- Activity (MCF7 [27]): 62%
- Activity (MCF7 [28]): 19%
- IC50 (MCF7 [29]): 3.4 µM

SMILES: CCOP(=O)(OCC)c1c(-c2cccnc2Cl)oc2c1C(=O)c1ccccc1C2=O
- IC50 (MCF7 [1]): 2.55 µM
- IC50 (HL-60 [2]): 8.66 µM
- IC50 (NALM-6): 6.65 µM

SMILES: CCCCCCn1c(O)c(P(=O)(OCC)OCC)c2c1C(=O)c1ccccc1C2=O
- IC50 (MCF7 [1]): 19.5 µM
- IC50 (HL-60 [2]): 30.7 µM
- IC50 (NALM-6): 44.3 µM

SMILES: CC1=CC(=O)c2ccccc2C1=O
- Activity (HL-60 [30]): Active
- Activity (MCF7 [31]): Active

SMILES: CCOP(=O)(OCC)c1c2c(n(C3CC3)c1O)C(=O)c1ccccc1C2=O
- IC50 (MCF7 [1]): 102 µM
- IC50 (HL-60 [2]): 65 µM
- IC50 (NALM-6): 51.3 µM

SMILES: CCOP(=O)(OCC)c1c(C)oc2c1C(=O)c1ccccc1C2=O
- IC50 (MCF7 [1]): 5.7 µM
- IC50 (HL-60 [2]): 8.13 µM
- IC50 (NALM-6): 5.85 µM

SMILES: CCOP(=O)(OCC)c1c(-c2cc(F)c(Cl)nc2Cl)oc2c1C(=O)c1ccccc1C2=O
- selectivity ratio [3]: 4
- IC50 (HUVEC): 4.85 µM
- IC50 (MCF-10A): 9.79 µM
- IC50 (MCF7 [1]): 2.85 µM
- IC50 (HL-60 [2]): 5.94 µM
- IC50 (NALM-6): 5.32 µM

SMILES: CCOP(=O)(OCC)c1c2c(n(Cc3ccccc3Cl)c1O)C(=O)c1ccccc1C2=O
- IC50 (MCF7 [1]): 65 µM
- IC50 (HL-60 [2]): 42.4 µM
- IC50 (NALM-6): 60.1 µM

SMILES: CCOP(=O)(OCC)c1c(-c2ccccc2)oc2c1C(=O)c1ccccc1C2=O
- IC50 (MCF7 [1]): 2.4 µM
- IC50 (HL-60 [2]): 6.01 µM
- IC50 (NALM-6): 6.06 µM

SMILES: CCOP(=O)(OCC)c1c(-c2ccc(Cl)cc2Cl)oc2c1C(=O)c1ccccc1C2=O
- selectivity ratio [3]: 4
- IC50 (HUVEC): 4.06 µM
- IC50 (MCF-10A): 11.3 µM
- IC50 (MCF7 [1]): 2.9 µM
- IC50 (HL-60 [2]): 5.44 µM
- IC50 (NALM-6): 4.82 µM

SMILES: COc1cccc2c1C(=O)c1c(O)c3c(c(O)c1C2=O)C[C@@](O)(C(=O)CO)C[C@@H]3O[C@H]1C[C@H](N)[C@H](O)[C@H](C)O1 [DOXORUBICIN]
- IC50 (HUVEC): 1.4 µM
- IC50 (MCF-10A): 1.2 µM
- IC50 (HL-60 [2]): 0.11 µM
